Paper PMC6734327 (Heliyon, 2019)

Columns and labels:
[1] = tested on: MCF-7 (human breast adenocarcinoma); assay: Cytotoxic assay, alamar blue, MCF-7; assay type: cell-based; conditions: MCF7, 72 h, read-out: IC50 MCF-7
Outline: (§1)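 Cells from ATCC, mycoplasma-negative, grown in RPMI 1640 with 10% FBS at 37 °C and 5% CO2. Seeded at 0.7 × 10^5 cells/mL (adherent) or 0.3 × 10^6 cells/mL (suspension), then pre-incubated for 24 h. Test compound in DMSO added for 72 h; doxorubicin was the positive control and DMSO the vehicle control. Resazurin stock (0.312 mg/mL) added 4 h before the end. Absorbance read at 570/595 nm. IC50 taken from non-linear regression of % inhibition versus log concentration.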

[2] = tested on: HepG2 (human hepatocellular carcinoma); assay: Cytotoxic assay, alamar blue, HepG2; assay type: cell-based; conditions: HepG2, 72 h, read-out: IC50 HepG2
Outline: as §1

[3] = tested on: MRC-5 (human lung fibroblast); assay: Cytotoxic assay, alamar blue, non-cancer MRC-5; assay type: cell-based; conditions: MRC5, 72 h, read-out: IC50 MRC-5
Outline: as §1

prostate cancer (PC-3) = conditions: read-out: IC50 PC-3; cited from earlier work
breast cancer (MCF7) = conditions: read-out: IC50 MCF7; cited from earlier work
lung cancer (SK-LU-1) = conditions: read-out: IC50 SK-LU-1; cited from earlier work

Compound	IC50 [1] [µM]	IC50 [2] [µM]	IC50 [3] [µM]	IC50 (prostate cancer (PC-3)) [µM]	IC50 (breast cancer (MCF7)) [µM]	IC50 (lung cancer (SK-LU-1)) [µM]
C[C@]12CC[C@@H]3c4ccc(O)cc4CC[C@H]3[C@@H]1CC[C@@]2(O)c1cn(CC(=O)c2ccccc2)nn1 [3a, 2-(4-((8R,9S,13S,14S,17S)-3,17-dihydroxy-13-methyl-7,8,9,11,12,13,14,15,16,17-decahydro-6H-cyclopenta[a]phenanthren-17-yl)-1H-1,2,3-triazol-1-yl)-1-phenylethan-1-one]	> 54.6	29.7	> 54.6	–	–	–
C[C@]12CC[C@H](O)CC1=CC[C@@H]1[C@@H]2CC[C@]2(C)C(C(=O)Cn3cncn3)=CC[C@@H]12 [3β-hydroxy-21-(1H-1,2,4-triazol-1-yl)pregna-5,16-dien-20-one]	–	–	–	17	360	230
COc1cccc2c1C(=O)c1c(O)c3c(c(O)c1C2=O)C[C@@](O)(C(=O)CO)C[C@@H]3O[C@H]1C[C@H](N)[C@H](O)[C@H](C)O1 [Doxorubicin]	–	–	2.4	–	–	–
